# Screening data: PubChem BioAssay, Johns Hopkins Ion Channel Center
# TRPC4 act = activators of mouse TRPC4 channel. Q9QUQ5. HEK293 TRPC4beta/mu-opioid, Fluo4 calcium fluorescence; hits give high values. B-score at 10 µM. hit rate 0.49% among 310,000. AID 2237;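 active = B-score above 5 SD of library B-scores, and initial fluorescence ratio not above library mean plus 5 SD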;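 note: positive B-score marks a calcium rise read as TRPC4 activation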
# Target sequence (Q9QUQ5 whole entry, looked up): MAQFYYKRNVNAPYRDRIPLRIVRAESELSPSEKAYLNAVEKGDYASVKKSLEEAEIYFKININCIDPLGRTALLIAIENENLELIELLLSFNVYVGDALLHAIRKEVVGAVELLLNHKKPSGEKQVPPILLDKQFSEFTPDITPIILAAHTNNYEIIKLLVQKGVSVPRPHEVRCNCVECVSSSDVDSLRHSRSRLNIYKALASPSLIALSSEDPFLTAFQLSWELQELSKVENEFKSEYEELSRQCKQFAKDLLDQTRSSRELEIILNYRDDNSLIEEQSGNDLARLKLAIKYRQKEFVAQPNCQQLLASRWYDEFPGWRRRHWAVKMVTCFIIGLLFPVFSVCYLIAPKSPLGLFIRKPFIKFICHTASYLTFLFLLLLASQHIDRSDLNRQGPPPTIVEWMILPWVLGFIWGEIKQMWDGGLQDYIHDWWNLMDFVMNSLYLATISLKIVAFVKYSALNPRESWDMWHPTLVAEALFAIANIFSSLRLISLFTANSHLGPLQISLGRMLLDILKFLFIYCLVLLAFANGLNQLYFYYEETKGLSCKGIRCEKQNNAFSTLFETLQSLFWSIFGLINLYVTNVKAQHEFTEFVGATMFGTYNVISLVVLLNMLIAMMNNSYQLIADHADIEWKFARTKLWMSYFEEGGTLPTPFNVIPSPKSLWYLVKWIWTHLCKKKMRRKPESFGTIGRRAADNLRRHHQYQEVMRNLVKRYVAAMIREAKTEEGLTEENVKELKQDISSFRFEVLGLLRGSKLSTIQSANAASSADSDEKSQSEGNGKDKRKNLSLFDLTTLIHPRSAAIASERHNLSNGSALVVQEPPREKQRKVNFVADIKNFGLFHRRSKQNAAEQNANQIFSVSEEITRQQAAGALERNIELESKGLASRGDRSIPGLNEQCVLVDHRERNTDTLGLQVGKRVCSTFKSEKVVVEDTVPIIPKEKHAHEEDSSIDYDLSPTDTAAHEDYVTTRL
#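 Assay system – TRPC4beta and mu-opioid receptor HEK293 stable cells · Measured by – Fluo4 fluorescence, kinetic · Schedule – dye loading 45 min room temperature, 110 s kinetic read · Read-out – B-scored integrated calcium fluorescence ratio · Controls – buffer and maximal DAMGO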
# TRPC6 activator = activates the mouse TRPC6 cation channel; HEK293-TRPC6 membrane potential dye fluorescence; hits give high values; B-score at 10 µM; hit rate 0.13% among 310,000; AID 2550;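 active = B-score of the integrated fluorescence ratio above library mean plus 3 SD, and starting fluorescence ratio within library mean plus 5 SD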;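 note: higher score means more depolarization so channel activation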
# TRPC4 inh = TRPC4 (mouse) channel inhibition | B-score at 10 µM | HEK293 TRPC4beta/mu-opioid, DAMGO-evoked Fluo4 calcium flux; hits give low values | hit rate 0.39% among 300,000 | AID 2247 | Q9QUQ5;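 active = B-score over 3 SD under the library average, no early fluorescence shift, positive overall ratio signal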
#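 Signal: kinetic Fluo4 fluorescence imaging of calcium influx. Material: stable TRPC4beta/mu-opioid receptor HEK293 cells. Probe or stimulus: DAMGO in two steps, submaximal then maximal.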
# TRPC6 inh = inhibitors of mouse TRPC6 channel; hit rate 1.1% among 310,000; HEK293-TRPC6, membrane potential dye, ACh-evoked depolarization; hits give low values; Q61143; B-score at 10 µM; AID 2553;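 active = B-score under library mean minus 3 SD, initial fluorescence not abnormally high, positive integrated signal ratio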;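 note: B-score derived from integrated fluorescence ratio over the kinetic read; more negative B-score means stronger inhibition of depolarization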
# TRPC4 potent = TRPC4 (mouse) allosteric potentiation; Q9QUQ5; HEK293 TRPC4beta/mu-opioid, DAMGO EC20, Fluo-4 Ca2+ flux; hits give high values; B-score at 10 µM; hit rate 0.42% among 310,000; AID 2227;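 active = B-score of calcium response area above 5 SD of library B-scores, with initial fluorescence ratio within 5 SD of library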
# TRPC4 sel inh 2 = second check of whether TRPC6 inhibitors also affect mouse TRPC4; inhibition, % at 10 µM; hit rate 42% among 920; shares compounds with TRPC6 inh; AID 2776; HEK293 TRPC4/MOR, membrane potential dye fluorescence; channel activated by saturating DAMGO dose;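 active = compounds whose fluorescence signal differed from control wells by over 3 SD, either direction, in both duplicate plates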
# TRPC4 spec = selectivity of TRPC6 inhibitors: effect on mouse TRPC4; activity change, negative = inhibition, % at 10 µM; HEK293 TRPC4/mu-opioid, membrane potential fluorescence; AID 2777; shares compounds with TRPC6 inh; hit rate 61% among 920;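 active = rise or fall in signal beyond 3 SD of buffer-only wells in both replicate plates, either sign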;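 note: integrated kinetic ratio of fluorescence range over baseline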
# HEK293 MPD ctr 2-1 = second check of TRPC6 inhibitor effects in parental HEK293 cells; shares compounds with TRPC6 inh; parental HEK293 membrane potential dye fluorescence; maximal acetylcholine challenge after compound addition; hit rate 31% among 920; signal change vs control, % at 10 µM;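 active = membrane potential signal moving either way by over 3 SD of the maximum-effect control, in both duplicate plates, meaning non-specific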
# HEK293 MPD ctr-1 = counter-screen for TRPC6 inhibitors: effect in parental HEK293 cells; shares compounds with TRPC6 inh; parental HEK293 membrane potential dye fluorescence; membrane potential signal change, % at 10 µM; hit rate 60% among 920;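 active = membrane potential signal shifting up or down by more than 3 SD of buffer-only wells, on both duplicate plates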
# HEK293 MPD ctr-2 = counter-screen for TRPC6 modulators: effect in parental HEK293 cells; shares compounds with TRPC6 inh; membrane potential dye fluorescence; membrane potential signal change, % at 10 µM; hit rate 51% among 2,400; AID 488924;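 active = membrane potential signal moves up or down beyond 5 SD from buffer-only wells, on both duplicate plates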
# HEK293 MPD ctr 2-2 = second counter-screen for TRPC6 modulators: effect in parental HEK293 cells; shares compounds with TRPC6 inh; membrane potential dye fluorescence; after compound, maximal acetylcholine stimulation; inhibition, % at 10 µM; hit rate 14% among 2,400;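 active = membrane potential signal drops by more than 5 SD from the mean control signal, in both duplicate plates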
# TRPC4 ctr mod = tests whether TRPC6 modulators also affect mouse TRPC4; shares compounds with TRPC6 inh; HEK293 TRPC4/mu-opioid, membrane potential fluorescence; percent change from control (negative = decrease, positive = increase), % at 10 µM; hit rate 69% among 2,400; AID 488927;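 active = membrane potential signal moved up or down beyond 5 SD of buffer control wells, in both duplicate plates, actives on both sides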
# TRPC4 ctr inh 2 = second selectivity test of TRPC6 modulators against mouse TRPC4; inhibition, % at 10 µM; hit rate 55% among 2,400; HEK293 TRPC4/mu-opioid, membrane potential dye fluorescence; stimulated with maximal-effect DAMGO; shares compounds with TRPC6 inh;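 active = drop in membrane potential signal beyond 5 SD of the control wells in both duplicate plates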;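 note: TRPC4 counter screen for TRPC6 hits run under conditions tuned for TRPC6 not TRPC4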
# TRPC6 block conf = mouse TRPC6 inhibitor confirmation | shares compounds with TRPC6 inh | HEK293-TRPC6, membrane potential dye, ACh-evoked depolarization | inhibition, % at 10 µM | hit rate 43% among 3,300 | AID 488960;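 active = fluorescence ratio falls more than 5 SD below the full-stimulation control mean, in both duplicate runs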;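 note: integrated fluorescence ratio of peak minus minimum over baseline after agonist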
# TRPC6 act confirm = mouse TRPC6 activator confirmation; shares compounds with TRPC6 inh; HEK293-TRPC6 membrane potential dye fluorescence, FDSS; activation, % at 10 µM; hit rate 11% among 2,800; AID 488961;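 active = ratio signal rise beyond 5 SD above unstimulated control wells' mean, seen in both duplicate runs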
# Numbers stand for hits; – = inactive; · = no result shown. Compounds with a hit are over-represented: about 2.3% of the library has one in this group of screens.
SMILES,TRPC4 act,TRPC6 activator,TRPC4 inh,TRPC6 inh,TRPC4 potent,HEK293 MPD ctr-2,HEK293 MPD ctr 2-2,TRPC4 ctr mod,TRPC4 ctr inh 2,TRPC6 block conf,TRPC6 act confirm,others
Nc1[nH]ncc1-c1ccc(F)cc1,–,–,–,–,–,·,·,·,·,·,·,
Cc1cc(C)nc(NC2=NC3CCCCC3N2)n1 (stereo not given),–,–,–,-8.95,–,191.5%,127.5%,-10.0%,53.5%,56.5%,–,
COc1ccc(C(CNC(=O)c2ccc(NS(=O)(=O)c3ccc4c(c3)OCCO4)cc2)N(C)C)cc1 (stereo not given),–,–,–,–,–,·,·,·,·,·,·,
CC1(C)CC(=O)c2c(O)cc(O)cc2O1,–,–,–,–,–,·,·,·,·,·,·,
COc1ccccc1N1CCN(C/C=C/c2ccc(N(C)C)cc2)CC1,–,–,–,-7.55,–,·,·,·,·,–,–,TRPC4 sel inh 2=68.5%;TRPC4 spec=-10.0%;HEK293 MPD ctr 2-1=–;HEK293 MPD ctr-1=-247.0%
CCOC(=O)c1c(CSc2cccs2)n(C)c2cc(Br)c(O)c(CN(C)C)c12,–,–,–,-6.38,–,–,–,–,71.5%,54.5%,–,
O=C(CSc1n[nH]c(-c2cccs2)n1)NCc1cccs1,–,–,–,-6.8,–,·,·,·,·,–,–,TRPC4 sel inh 2=–;TRPC4 spec=–;HEK293 MPD ctr 2-1=–;HEK293 MPD ctr-1=–
COc1cccc(N/C=C/c2onc(C)c2[N+](=O)[O-])c1,–,–,–,–,–,·,·,·,·,·,·,
CCCCCNc1nc2sc3c(c2c(=O)n1-c1cccc(Cl)c1)CCN(C)C3,–,–,–,-5.45,–,–,–,–,68.5%,45.0%,–,
CC(=O)NC(CC(=O)N1CCN(C(C)=O)CC1)c1ccccc1 (stereo not given),–,–,–,–,–,·,·,·,·,·,·,
COc1ccc([C@@H]2[C@@H](C(=O)C(C)(C)C)N3N=Cc4ccccc4[C@@H]3C23C(=O)OC(C)(C)OC3=O)cc1OC,–,–,–,–,–,·,·,·,·,·,·,
CC1CCN(Cc2c(C(=O)N/N=C/c3cc(Cl)ccc3O)nnn2-c2nonc2N)CC1,–,–,–,-5.52,–,–,–,–,–,–,–,
Cc1ccc(OCCCNC2CCCC2)cc1,–,–,–,–,–,·,·,·,·,·,·,
O=C(O)CSc1cc(C(=O)c2ccccc2O)cn2c(=O)c3c4c(sc3nc12)CCCC4,–,–,–,–,–,·,·,·,·,·,·,
O=C(CNC(=O)c1cccs1)NCC(=O)OCc1ccc(F)cc1,–,–,–,–,–,·,·,·,·,·,·,
OC(CCN1CCCCC1)(c1ccccc1)c1ccccc1,–,–,–,-7.1,–,·,·,·,·,74%,·,TRPC4 sel inh 2=–;TRPC4 spec=17%;HEK293 MPD ctr 2-1=-7.0%;HEK293 MPD ctr-1=12%
C=CCOc1ccccc1CN(C(=O)CCl)c1ccc2c(c1)OCO2,–,–,–,–,–,·,·,·,·,·,·,
CCOc1ncccc1C(=O)Nc1c(C)n(C)n(-c2ccccc2)c1=O,–,–,–,–,–,·,·,·,·,·,·,
CCC(C)NC(=O)CCC(=O)Nc1ccc2nc(N3CCOCC3)cc(C)c2c1 (stereo not given),–,–,–,-5.54,–,-260.0%,–,-43.5%,38.0%,40.0%,–,
CCCCCCN1C=C/C(=C\C=C(C#N)C#N)c2ccccc21,–,–,–,–,–,·,·,·,·,·,·,
Cn1c(-c2cccc(Br)c2)cnc1NCc1ccccc1O,–,–,–,–,–,·,·,·,·,·,·,
CN1CCN(c2ccc(S(=O)(=O)N3CCCCC3)cc2NC(=O)c2ccc(F)cc2F)CC1,–,–,–,-9,16,·,·,·,·,–,–,TRPC4 sel inh 2=70%;TRPC4 spec=–;HEK293 MPD ctr 2-1=278%;HEK293 MPD ctr-1=0.3%
c1ccc(Cn2c3ccccc3c3nnc(SCCN4CCCCC4)nc32)cc1,–,–,–,–,–,·,·,·,·,·,·,
O=c1[nH]ncc(NCCc2ccccc2)c1Cl,–,–,–,–,–,·,·,·,·,·,·,
Cc1cc(N(CCO)CCO)ccc1N=Nc1cc(F)ccc1F,–,–,–,-7,–,·,·,·,·,63%,–,TRPC4 sel inh 2=62%;TRPC4 spec=-22%;HEK293 MPD ctr 2-1=–;HEK293 MPD ctr-1=-454%
O=C1c2cccc3c(N4CCCCC4)ccc(c23)C(=O)N1CCO,–,12,–,–,–,937%,144%,218%,122%,–,180%,
CN(C)C(=O)c1c2c(nc3ccccc13)-c1ccccc1CC2,–,–,–,-5.7,–,–,–,–,–,–,–,
CCNCCC(=O)N1c2ccccc2Sc2ccc(C(F)(F)F)cc21,–,–,–,-6.1,–,–,94.5%,9.0%,42.5%,83.5%,·,
